High-throughput results from PubChem.
NR3A LBD binder = binders of NR3A ligand-binding domain, primary screen, biophysical, differential scanning fluorimetry, uHTS; Tm shift relative to glycine control, % at 25 µM; NR3A LBD differential scanning fluorimetry, Tm shift; 0% = protein alone, 100% = glycine-bound protein; actives 2.5% (n = 340,000);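 active = melting temperature shift of at least 10% of the positive control shift, at one fixed dose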
UPR CHOP act = activators of apoptotic CHOP UPR arm, primary screen, cell-based, CHO-CHOP luciferase reporter, luminescence, uHTS. activation, % at 10 µM. UPR activation; percent of tunicamycin response over DMSO baseline. actives 0.34% (n = 330,000);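 active = at 10 µM dose, activation of 40% or more, normalized to positive control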;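 note: 100% = tunicamycin at 10 µg/mL and 0% = DMSO alone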
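Test system: CHO-CHOP cells, stable luciferase reporter of PERK-eIF2a-CHOP signalling | Quantity: 500 CHO-CHOP cells per well | Buffer or medium: F12 plus 10% serum | Compound dosing: 10 µM single point, 0.5% DMSO | Schedule: 6 h compound treatment, 37 °C | Signal: Luciferase luminescence | Control set: Tunicamycin high control, DMSO low control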
aDG glyco up = activators of alpha-DG glycosylation, primary screen, uHTS, Pro5-aDG cells, AlphaScreen; AID 624168, 2012; alpha-DG glycosylation AlphaScreen (IIH6); 0% Pro5, 100% B10-LARGE cell signal; activation, % at 10 µM; actives 0.22% (n = 360,000);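 active = activation of at least 8% versus controls, or a plate z-score of at least 8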;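 note: Pro5 are CHO cells carrying HIG-tagged alpha-DG that lacks glycosylation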
MPTP inh = mitochondrial permeability transition pore inhibitors, primary screen, biochemical, isolated mouse mitochondria, absorbance; AID 602449, 2012; actives 1.4% (n = 360,000); Ca2+ swelling absorbance, 30 min; inhibition, % at 10 µM;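 active = inhibition of 50% or more, scaled per plate between neutral and stimulator controls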;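 note: 0% = DMSO wells given calcium and 100% = 1 mM EGTA wells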
CHOP inhibitor = inhibitors of CHOP promoter induction, primary screen, cell-based, unfolded protein response, luciferase reporter; CHO-K1 CHOP-promoter luciferase, tunicamycin-induced, 15-18 h; inhibition, % at 10 µM; actives 3.8% (n = 220,000);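 active = compounds that reduced the stress-induced luciferase reporter signal by more than about 70% of percent inhibition, limit read from the data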;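 note: 0% = tunicamycin plus vehicle and 100% = wells without tunicamycin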
XBP1 UPR activ = activators of adaptive XBP1 UPR arm, primary screen, cell-based, CHO-XBP1 luciferase reporter, luminescence, uHTS; IRE1-XBP1 UPR activation; percent of tunicamycin response, DMSO as zero; activation, % at 20 µM; actives 0.33% (n = 330,000);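 active = versus positive control, 20 µM dose yields 30% or more activation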;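 note: 100% = tunicamycin at 10 µg/mL and 0% = DMSO only wells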
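Material – CHO cell line with stable XBP1 luciferase reporter · Buffer or medium – F12 plus 10% FBS · Compound – single point, 20 µM final compound, 1% DMSO · Schedule – 16-18 h cell attachment at 37 °C, then 6 h compound exposure · Signal – Steady-Glo luminescence read · Benchmarks – high control tunicamycin 10 µg/mL final, low control DMSO vehicle only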
The depositor's hits bear a star; x = no result shown. Rows were chosen to be rich in hits. Some 5.6% of all compounds tested hit in one or more screens of this group.

SMILES | NR3A LBD binder | UPR CHOP act | aDG glyco up | MPTP inh | CHOP inhibitor | XBP1 UPR activ
c1ccc(-c2nc(NCc3ccco3)c3oc4ccccc4c3n2)cc1 | 3 | 0 | 0 | 2 | 92* | 0
O=C(O)c1ccc(S(=O)(=O)c2ccc3c(c2)C(=O)N(NC(=O)c2ccccc2)C3=O)cc1 | 23* | 2 | -1 | -1 | 13 | -2
Cc1ccccc1C(=O)NC(=S)Nc1sc2c(c1C#N)CCC(C)C2 (centres undefined) | 14* | -1 | 0 | 16 | 26 | 0
CCC(c1nnnn1Cc1ccco1)N1CCN(c2cc(Cl)ccc2C)CC1 (centres undefined) | 5 | 0 | 0 | 1 | 69 | -2
Oc1ccc(-c2csc(-c3cccnc3)n2)c(O)c1 | 3 | 4 | 0 | -2 | 53 | 1
Cc1ccc2ncccc2c1NC(=S)NC(=O)c1ccccc1 | 0 | -3 | 1 | -1 | 14 | 0
CN(CCCS(=O)(=O)[O-])c1ccc(/C=C/c2ccc3ccccc3[n+]2C)cc1 | 0 | 0 | 0 | 3 | x | 7
OC(COc1ccc2ccccc2c1Br)Cn1cnc(-c2ccccc2)c1 (centres undefined) | 14* | -2 | 0 | 1 | 76* | -3
Cc1[nH]c2ccccc2c1C(=O)/C=C\c1ccccc1Cl | 11* | 5 | 1 | 9 | 74* | 7
Cc1cc(C)c2cc(CN(Cc3ccc4c(c3)OCO4)Cc3nnnn3Cc3ccco3)c(=O)[nH]c2c1 | -1 | -4 | 0 | -7 | 71* | 10
Cc1noc(C)c1CSCC(=O)OCC(=O)Nc1ccc(OC(F)(F)F)cc1 | x | x | 0 | 1 | x | x
COc1ccccc1-c1nc(-c2ccccn2)no1 | -1 | -8 | 0 | 1 | 59 | -8
COc1ccc(Oc2ccc3c(C(F)(F)F)cc(C(F)(F)F)nc3n2)cc1 | -4 | -2 | 0 | 0 | 52 | 3
CCOc1cccc(-c2c(C(=O)N/N=C(\C)c3ccccn3)nnn2-c2nonc2N)c1 | 31* | x | 1 | 0 | x | x
CCOc1ccccc1CNC(=O)c1ccc(NC(=O)C2=C(C)OCCS2)cc1 | 0 | 3 | 0 | -1 | x | -6
Cc1cc(C)c(Nc2cc(S(=O)(=O)O)c(N)c3c2C(=O)c2ccccc2C3=O)c(C)c1 | 547* | x | -1 | 20 | 39 | x
Cc1ccc2nc(-c3ccccn3)c(Nc3ccccc3C)n2c1 | 2 | 19 | 2 | 1 | 77* | 7
COc1ccc(C)cc1NC(=O)C1CCCCC1C(=O)O (centres undefined) | -1 | 1 | 0 | 0 | 29 | -1
NC(N)=[N+]1CCc2ccccc2C1 | x | x | x | x | 1 | x
COc1cc(NC(=O)c2ccc(OC)c([N+](=O)[O-])c2)ccc1NC(=O)c1ccco1 | 17* | -1 | 0 | 1 | 55 | -4
COC(=O)c1ccc(NC(=O)c2sc3nc(-c4ccccc4)cn3c2C)cc1 | 28* | -3 | 6 | 36 | 56 | 0
CCOP(=O)(OCC)C(NC(=O)Nc1ccc(Cl)cc1)c1ccccc1 (centres undefined) | 2 | -1 | 0 | 2 | 6 | -1
CC(C)Cc1ccc(C(C)C(N)=NCCc2ccccc2)cc1 (centres undefined) | -1 | 1 | 0 | 1 | x | -2
NC1=NC(=O)/C(=C/c2ccc(Br)cc2)S1 | -1 | 3 | 0 | 0 | x | -1
O=C(Nc1nnc(-c2cccs2)s1)c1cccc(F)c1 | -7 | 7 | 0 | -1 | 93* | 2
SMILES | NR3A LBD binder | UPR CHOP act | aDG glyco up | MPTP inh | CHOP inhibitor | XBP1 UPR activ
CC(C)(C)NC(=O)CSc1nc2ccccc2n1-c1ccccc1 | -4 | -1 | 0 | -2 | 71* | -1
Cc1nc2ccc([N+](=O)[O-])cc2s1 | -3 | -2 | 0 | -3 | 6 | -1
O=C(COc1ccc(Cl)cc1Br)NC(=O)NCc1ccccc1 | -6 | -2 | 0 | 7 | 84* | 1
FC(F)(F)COc1nc(OCC(F)(F)F)nc(N2CCN(c3ccccc3)CC2)n1 | 12* | -3 | 0 | 1 | 20 | -4
COc1ccccc1C(=O)NC(=S)Nc1ccc(NC(=O)c2cccs2)cc1 | 30* | 1 | 0 | 3 | 38 | -6
COc1cccc(C2NC(=O)NC(C)=C2C(=O)OCC2CCCCC2)c1 (centres undefined) | -6 | 2 | 0 | -1 | x | 0
Cc1ccc(O)c(C2=Nc3ccccc3N=C(c3ccco3)C2)c1 | -6 | -1 | 0 | 0 | 87* | 0
CCN(CC)CCN(C(=O)c1ccc(S(=O)(=O)N(CC)c2ccccc2)cc1)c1nc2c(OC)ccc(OC)c2s1 | 12* | 3 | 0 | -1 | x | -1
COc1ccccc1C1(O)C(=O)Nc2ccc(C)cc21 (centres undefined) | -3 | -1 | 0 | 0 | x | -2
CN(C)S(=O)(=O)c1ccc(C(=O)OCC2CCCO2)cc1 (centres undefined) | -1 | x | 0 | 1 | x | x
OCCCNc1ncnc2scc(-c3ccc(Cl)cc3)c12 | -1 | -1 | 0 | -1 | x | 3
COc1ccc(C=NNc2nc3ccccc3s2)cc1 | 33* | x | 0 | 2 | x | x
C[C@@H]1CN([C@@H](C)CO)S(=O)(=O)c2ccc(Br)cc2O[C@H]1CN(C)Cc1ccc(-c2ccccc2)cc1 | x | x | 1 | 0 | x | x
COC(=O)c1cccc(NC(=O)/C=C/c2cccc([N+](=O)[O-])c2)c1 | 17* | 2 | 0 | -2 | -11 | -1
CN(C)c1ccc(C(CNC(=O)c2ccc(C#N)cc2)c2c[nH]c3ccccc23)cc1 (centres undefined) | -7 | 4 | 0 | 0 | 2 | -2
CC1(C(=O)NCCC#N)CCN1C(=O)CC(c1ccccc1)c1ccccc1 (centres undefined) | x | x | 0 | -1 | x | x
COc1ccc(S(=O)(=O)N(C(=O)C(C)C)c2ccc3oc(=O)sc3c2)cc1 | -3 | 1 | 0 | -2 | 37 | -3
CC(C)NC(=S)N/N=C/C1=CCC2CC1C2(C)C (centres undefined) | -4 | 1 | 2 | 2 | 72* | 0
CCOc1ccc(OCc2ccc(C(=O)NC(C)(C)C)o2)cc1 | 0 | 1 | 0 | 30 | x | 1
O=C(CCCN1C(=O)/C(=C/c2cccs2)SC1=S)Nc1cccc(C(=O)O)c1 | -2 | -1 | 0 | 2 | 16 | 1
O=c1[nH]c(CN2CCc3ccccc32)nc2scc(-c3cccs3)c12 | -2 | 1 | 0 | 3 | 88* | -2
COc1ccccc1C(=O)Nc1ccc2oc(-c3ccc(F)cc3)nc2c1 | 14* | 8 | 0 | 4 | 30 | 5
COc1ccc(-n2c(C)cc(C(=O)CN3C(=O)c4ccccc4C3=O)c2C)cc1 | -8 | 3 | 1 | -5 | 28 | -2
